This is an account of results in ChEMBL document CHEMBL2434859, “Targeting botulinum A cellular toxicity: a prodrug approach” (J Med Chem, 2013).

Molecules are shown by their SMILES. Calls of active or inactive are those of the source. No cut-off for these calls is given here.

What is called EC50 is the midpoint of the concentration-response curve. What is called inhibition is the share of the control response that was lost under treatment. What is called half-life is the time in which the quantity being followed falls by half. A low value points to rapid decline.

Series [1] in a line: Half life in culture media at 10 to 100 uM by LC/MS analysis. The format is physicochemical. The following applies: for t1/2: 100 µM. An outline of the steps:
(§1)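 Compound at 10–100 μM (1% DMSO) was held in PBS pH 7.4 or neurobasal medium. Aliquots were taken at timed intervals; medium samples were quenched in cold acetonitrile. A deuterated internal standard (1 μM) was added, and samples were read by LC/MS (C8, SIM) against calibration curves. Half-life came from an exponential decay fit.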

Series [2] in a line: Half life in PBS buffer at 10 to 100 uM by LC/MS analysis. Format: physicochemical. An outline of the steps:
as §1

Series [3] has as its target Botulinum neurotoxin type A (Clostridium botulinum (strain Hall / ATCC 3502 / NCTC 13319 / Type A), UniProt P0DPI1). Briefly: (§2) Inhibition of Clostridium botulinum A Hall BoNT LC/A in human induced pluripotent stem cell-derived neurons assessed as inhibition of intracellular SNAP-25 cleavage after 8 hrs by Western blot analysis. Format: cell-based, Clostridium botulinum A str. Hall. In general terms: Immunoblotting shows a protein as a band on a membrane.

For series [4], the target named is Botulinum neurotoxin type A (Clostridium botulinum (strain Hall / ATCC 3502 / NCTC 13319 / Type A)) (UniProt P0DPI1). Briefly: Inhibition of Clostridium botulinum A Hall BoNT LC/A in human induced pluripotent stem cell-derived neurons assessed as inhibition of intracellular SNAP-25 cleavage after 8 hrs by Western blot analysis in presence of 0.01% Tween-80. The format is cell-based. The following applies: Clostridium botulinum A str. Hall.

The target is the same in series [5]. The series is described as §2. The following applies: Clostridium botulinum A str. Hall. Format: cell-based.
Series [6] has the same target. Briefly: Inhibition of Clostridium botulinum A Hall BoNT LC/A in human induced pluripotent stem cell-derived neurons assessed as inhibition of intracellular SNAP-25 cleavage at 25 uM after 8 hrs by Western blot analysis relative to control. Particulars: Clostridium botulinum A str. Hall. The format is cell-based.
The nature of series [7]: Cellular uptake in golgi apparatus of mouse Neuro2a cell assessed as release of AMC and 1-adamantylacetohydroxamic acid at 50 uM after 3 hrs by Alexa Fluor 488-conjugated wheat germ agglutinin/TOTO-3 staining-based laser scanning confocal microscopic analysis. Format: ADME.
A short description of series [8]: Prodrug conversion in mouse Neuro2a cells assessed as release of AMC and 1-adamantylacetohydroxamic acid at 50 uM after 3 hrs by Alexa Fluor 488-conjugated wheat germ agglutinin/TOTO-3 staining-based laser scanning confocal microscopic analysis. The following applies: n2a. Format: ADME, cell-based.
Series [9] is described as follows: Cytotoxicity against human induced pluripotent stem cell-derived neurons assessed as SNAP-25 level at 25 uM after 8 hrs by Western blot analysis. Particulars: induced pluripotent stem cell-derived neuron.

Botulinum neurotoxin type A (Clostridium botulinum (strain Hall / ATCC 3502 / NCTC 13319 / Type A)), sequence (P0DPI1 2-448 limits assumed): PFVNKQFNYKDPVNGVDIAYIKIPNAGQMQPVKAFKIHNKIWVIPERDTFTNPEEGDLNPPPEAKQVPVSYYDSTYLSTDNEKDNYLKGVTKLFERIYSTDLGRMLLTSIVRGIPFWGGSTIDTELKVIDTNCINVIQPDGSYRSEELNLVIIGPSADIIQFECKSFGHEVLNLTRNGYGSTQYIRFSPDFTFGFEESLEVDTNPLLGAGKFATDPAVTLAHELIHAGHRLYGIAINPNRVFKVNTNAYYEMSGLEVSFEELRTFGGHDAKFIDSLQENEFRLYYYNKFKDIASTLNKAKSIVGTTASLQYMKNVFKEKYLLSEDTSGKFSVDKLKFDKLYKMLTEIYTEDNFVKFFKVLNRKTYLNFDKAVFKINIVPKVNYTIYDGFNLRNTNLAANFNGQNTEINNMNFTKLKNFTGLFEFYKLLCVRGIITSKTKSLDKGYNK
Botulinum neurotoxin type A, sequence (P0DPI1 2-448 limits assumed): as above

`O=C(CC12CC3CC(CC(C3)C1)C2)NOC(=O)Nc1ccc(F)cc1`: the t1/2 in [1] was 0.62 h; in series [2], 0.9 h. In addition, the EC50 in series [3] (read-out: EC50) was > 100 µM.
The corresponding values for `CCNC(=O)ONC(=O)CC12CC3CC(CC(C3)C1)C2` are 15.1 h, 27.6 h and > 100 µM.
The corresponding values for `O=C(CC12CC3CC(CC(C3)C1)C2)NOC(=O)N1CCOCC1` are 33 h, 48 h and 37 µM.
With `COCCN(CCOC)C(=O)ONC(=O)CC12CC3CC(CC(C3)C1)C2`, the t1/2 in series [1] was determined as 48 h; in series [2], 164 h. Further, in [3] (read-out: EC50), the EC50 is > 100 µM.
The corresponding values for `O=C(CC12CC3CC(CC(C3)C1)C2)NOC(=O)NCc1ccc(F)cc1` are 11.5 h, 11.5 h and 27 µM.
On the same counts, the results for `COc1ccc(NC(=O)ONC(=O)CC23CC4CC(CC(C4)C2)C3)cc1` are 0.85 h, 1.1 h and > 100 µM.
With `O=C(CC12CC3CC(CC(C3)C1)C2)NOC(=O)NCc1ccccc1`, the t1/2 in series [1] amounted to 14.6 h; in [2], 17.6 h. For the same molecule, the inhibition result in [4] is “Active”. In addition, the values for the inhibition result in series [5] and in series [6] were “Dose-dependent effect” and 50%, respectively. Also, in series [3] (read-out: EC50), the EC50 was found to be 20 µM.
For the molecule `Cc1cc(=O)oc2cc(NC(=O)ONC(=O)CC34CC5CC(CC(C5)C3)C4)ccc12`, the Drug uptake entry in [7] is “Active”. Also, the Drug metabolism result in series [8] is on record as “Active”. Further, the half-life at up to 100 µM in [1] (culture media) is 4.5 h. In [5], the inhibition entry is “Active”.
Consider `CN(C)C(=O)ONC(=O)CC12CC3CC(CC(C3)C1)C2`, for which the t1/2 was 61 h in [1] and 149 h in series [2]. Besides, the EC50 in [3] (read-out: EC50) was > 100 µM.
On the same counts, the results for `COc1ccc(CNC(=O)ONC(=O)CC23CC4CC(CC(C4)C2)C3)cc1` are 11.2 h, 14 h and 42 µM.
On the same counts, the results for `CC1(C)ON=C(CC23CC4CC(CC(C4)C2)C3)O1` are 10.2 h, 3.3 h and > 100 µM.
The corresponding values for `COc1cc(NC(=O)ONC(=O)CC23CC4CC(CC(C4)C2)C3)cc(OC)c1` are 1.6 h, 1.2 h and > 100 µM.
For the molecule `O=C(CC12CC3CC(CC(C3)C1)C2)NOC(=O)Nc1ccccc1`, the t1/2 was 0.76 h in series [1] and 1.1 h in [2]. Further, the EC50 in series [3] (read-out: EC50) is > 100 µM.
On to `CC(C)(C)NC(=O)ONC(=O)CC12CC3CC(CC(C3)C1)C2`, for which the t1/2 in [2] was 72 h. The EC50 entry in [3] is listed as “ND(toxic)”.
`O=C(CC12CC3CC(CC(C3)C1)C2)N(O)C(=O)NCc1ccccc1`: in series [9], the Activity result is listed as “Toxic”.
